{
  "source": "ChEMBL document CHEMBL4145521",
  "about": "“Regioselective synthesis of 3,4-diaryl-5-unsubstituted isoxazoles, analogues of natural cytostatic combretastatin A4” (Eur J Med Chem, 2018)",
  "format_in_all_cases": "functional",
  "key": {"Paracentrotus lividus": {"test_system": "Paracentrotus lividus", "assay": "Antimitotic activity against Paracentrotus lividus embryo assessed as cleavage alteration measured at 2.5 hrs post fertilization by light microscopy", "how_it_was_run": "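Sea urchin eggs were fertilized with diluted sperm and cultured at room temperature in filtered seawater with paddle agitation (60 rpm), at up to 2000 embryos/mL. The effective threshold concentration causing cleavage alteration, death before hatching or full mitotic arrest was scored in duplicate.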"}, "MOLT-4": {"test_system": "MOLT-4", "assay": "Cytotoxicity against human MOLT4 cells assessed as cell growth at 0.01 uM incubated for 48 hrs by sulforhodamine B assay relative to control", "settings": "MOLT-4, 48 h, read-out: Activity"}, "SK-MEL-28 [1]": {"test_system": "SK-MEL-28", "assay": "Cytotoxicity against human SK-MEL-28 cells assessed as cell growth at 0.1 uM incubated for 48 hrs by sulforhodamine B assay relative to control", "settings": "SK-MEL-28, 48 h, read-out: Activity"}, "EKVX": {"test_system": "EKVX", "assay": "Cytotoxicity against human EKVX cells assessed as cell growth at 1 uM incubated for 48 hrs by sulforhodamine B assay relative to control", "settings": "read-out: Activity"}, "HOP-92": {"test_system": "HOP-92", "assay": "Cytotoxicity against human HOP92 cells assessed as cell growth at 1 uM incubated for 48 hrs by sulforhodamine B assay relative to control", "settings": "HOP-92, 48 h, read-out: Activity"}, "RXF 393": {"test_system": "RXF 393", "assay": "Cytotoxicity against human RXF393 cells assessed as cell growth at 1 uM incubated for 48 hrs by sulforhodamine B assay relative to control", "settings": "RXF 393, 48 h, read-out: Activity"}, "Hs-578T": {"test_system": "Hs-578T", "assay": "Cytotoxicity against human Hs 578T cells assessed as cell growth at 1 uM incubated for 48 hrs by sulforhodamine B assay relative to control", "settings": "read-out: Activity"}, "RPMI-8226": {"test_system": "RPMI-8226", "assay": "Cytotoxicity against human RPMI8226 cells assessed as cell growth at 10 uM incubated for 48 hrs by sulforhodamine B assay relative to control", "settings": "RPMI-8226, 48 h, read-out: Activity"}, "SR": {"test_system": "SR", "assay": "Cytotoxicity against human SR cells assessed as cell growth at 10 uM incubated for 48 hrs by sulforhodamine B assay relative to control", "settings": "read-out: Activity"}, "SK-OV-3": {"test_system": "SK-OV-3", "assay": "Cytotoxicity against human SKOV3 cells assessed as cell growth at 10 uM incubated for 48 hrs by sulforhodamine B assay relative to control", "settings": "SK-OV-3, 48 h, read-out: Activity"}, "SK-MEL-28 [2]": {"test_system": "SK-MEL-28", "assay": "Cytotoxicity against human SK-MEL-28 cells assessed as cell growth at 100 uM incubated for 48 hrs by sulforhodamine B assay relative to control", "settings": "SK-MEL-28, 48 h, read-out: Activity"}, "HCT-116": {"test_system": "HCT-116", "assay": "Cytotoxicity against human HCT116 cells incubated for 48 hrs by sulforhodamine B assay", "settings": "HCT-116, 48 h"}, "SNB-75": {"test_system": "SNB-75", "assay": "Cytotoxicity against human SNB75 cells incubated for 48 hrs by sulforhodamine B assay", "settings": "SNB-75, 48 h"}, "OVCAR-5": {"test_system": "OVCAR-5", "assay": "Cytotoxicity against human OVCAR5 cells incubated for 48 hrs by sulforhodamine B assay", "settings": "OVCAR-5, 48 h"}},
  "data": [
    {"smiles": "COc1ccc(-c2nocc2-c2cc(OC)c(OC)c(OC)c2)cc1", "values": [
      {"measurement": "EC", "setting": "Paracentrotus lividus", "result": 0.01, "unit": "µM"},
      {"measurement": "growth at 0.01 µM", "setting": "MOLT-4", "result": 99, "unit": "%"},
      {"measurement": "growth at 0.1 µM", "setting": "SK-MEL-28 [1]", "result": 61, "unit": "%"},
      {"measurement": "growth at 1 µM", "setting": "EKVX", "result": 37, "unit": "%"},
      {"measurement": "growth at 1 µM", "setting": "HOP-92", "result": 46, "unit": "%"},
      {"measurement": "growth at 1 µM", "setting": "RXF 393", "result": -7, "unit": "%"},
      {"measurement": "growth at 1 µM", "setting": "Hs-578T", "result": 31, "unit": "%"},
      {"measurement": "growth at 10 µM", "setting": "RPMI-8226", "result": 16, "unit": "%"},
      {"measurement": "growth at 10 µM", "setting": "SR", "result": 22, "unit": "%"},
      {"measurement": "growth at 10 µM", "setting": "SK-OV-3", "result": 32, "unit": "%"},
      {"measurement": "growth at 100 µM", "setting": "SK-MEL-28 [2]", "result": -5, "unit": "%"},
      {"measurement": "GI50", "setting": "HCT-116; read-out: GI50", "result": 0.039, "unit": "µM"},
      {"measurement": "LC50 (concentration killing 50% of cells)", "setting": "HCT-116; read-out: LC50", "result": "> 100", "unit": "µM"},
      {"measurement": "TGI", "setting": "HCT-116; read-out: TGI", "result": 14.7, "unit": "µM"},
      {"measurement": "GI50", "setting": "HCT-116; read-out: pGI50 (converted)", "result": 0.0389, "unit": "µM"},
      {"measurement": "LC50 (concentration killing 50% of cells)", "setting": "HCT-116; read-out: pLC50 (converted)", "result": "> 100", "unit": "µM"},
      {"measurement": "TGI", "setting": "HCT-116; read-out: pTGI (converted)", "result": 14.8, "unit": "µM"},
      {"measurement": "GI50", "setting": "SNB-75; read-out: GI50", "result": 0.0772, "unit": "µM"},
      {"measurement": "CC50", "setting": "SNB-75; read-out: LC50 (the source's name)", "result": "> 100", "unit": "µM"},
      {"measurement": "TGI", "setting": "SNB-75; read-out: TGI", "result": "> 100", "unit": "µM"},
      {"measurement": "GI50", "setting": "SNB-75; read-out: pGI50 (converted)", "result": 0.0776, "unit": "µM"},
      {"measurement": "CC50", "setting": "SNB-75; read-out: pLC50 (the source's name) (converted)", "result": "> 100", "unit": "µM"},
      {"measurement": "TGI", "setting": "SNB-75; read-out: pTGI", "result": "> 100", "unit": "µM"},
      {"measurement": "GI50", "setting": "OVCAR-5; read-out: GI50", "result": 1.65, "unit": "µM"},
      {"measurement": "LC50", "setting": "OVCAR-5; read-out: LC50", "result": "> 100", "unit": "µM"},
      {"measurement": "TGI", "setting": "OVCAR-5; read-out: TGI", "result": "> 100", "unit": "µM"},
      {"measurement": "GI50", "setting": "OVCAR-5; read-out: pGI50 (converted)", "result": 1.66, "unit": "µM"},
      {"measurement": "LC50", "setting": "OVCAR-5; read-out: pLC50 (converted)", "result": "> 100", "unit": "µM"},
      {"measurement": "TGI", "setting": "OVCAR-5; read-out: pTGI", "result": "> 100", "unit": "µM"}
    ]}
  ]
}
